Data from ChEMBL document CHEMBL1156559, “Efficient synthesis and utilization of phenyl-substituted heteroaromatic carboxylic acids as aryl diketo acid isosteres in the design of novel HIV-1 integrase inhibitors” (Bioorg Med Chem Lett, 2008).

Columns and labels:
[1] = target: T1, Human immunodeficiency virus type 1 integrase (Human immunodeficiency virus 1, UniProt Q7ZJM1); test: Inhibition of HIV1 wild type integrase 3'-processing activity
Summary of the method: (§1)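 Wild-type integrase at 200 nM final was preincubated with inhibitor at 30 °C for 30 min. Buffer: 50 mM NaCl, 1 mM Hepes pH 7.5, 7.5 mM MnCl2, 0.1 mg/ml BSA, 10 mM 2-mercaptoethanol, 10% glycerol, 10% DMSO, 25 mM MOPS pH 7.2. Read-out was conversion of 21-mer DNA substrate to 19-mer (3'-processing) or to strand-transfer products. % inhibition was set against DNA-alone and DNA+IN controls. IC50 came from log concentration vs % inhibition.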

[2] = tested on: Human immunodeficiency virus 1; test: Antiviral activity against HIV1 3B assessed as inhibition of virus-induced cytopathogenicity in human C8166 cells after 4 days by MTT assay; type: functional, organism-based; conditions: Human immunodeficiency virus 1, 3B, C8166, 96 h
Summary of the method: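 Protection of C8166 cells from HIV-1-induced cytopathogenicity, expressed as the 50% effective concentration. Values are means of two separate experiments.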

[3] = Cytotoxicity against human C8166 cells by MTT method; type: cell-based
Summary of the method: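 C8166 cell proliferation measured by MTT, expressed as the concentration reducing proliferation by 50%. Values are means of two separate experiments.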

[4] = target: T1, Human immunodeficiency virus type 1 integrase; test: Inhibition of HIV1 wild type integrase strand transfer activity; summary of the method: as §1
[5] = Therapeutic index, ratio of CC50 for human C8166 cells to EC50 for HIV1 3B; type: cell-based; conditions: read-out: Ratio CC50/EC50
Summary of the method: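 Computed as CC50/EC50 from the C8166 MTT cytostatic and HIV-1 cytoprotection assays, each a mean of two separate experiments.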

T1 sequence (Q7ZJM1 whole entry): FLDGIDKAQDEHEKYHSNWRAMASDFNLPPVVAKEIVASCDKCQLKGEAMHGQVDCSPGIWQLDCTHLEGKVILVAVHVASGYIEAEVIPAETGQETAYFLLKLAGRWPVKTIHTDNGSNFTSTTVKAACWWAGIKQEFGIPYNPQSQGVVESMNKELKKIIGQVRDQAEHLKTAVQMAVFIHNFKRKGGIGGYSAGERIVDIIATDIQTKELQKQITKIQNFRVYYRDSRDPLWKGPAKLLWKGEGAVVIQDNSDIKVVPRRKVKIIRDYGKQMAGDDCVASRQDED

SMILES	IC50 [1]	IC50 [4]	EC50 [2]	CC50 [3]	selectivity ratio [5]
O=C(O)c1cc(-c2cccc(OCc3ccccc3)c2)no1	> 100 µM	81 µM	7.2 µM	282 µM	39.2
O=C(O)c1cc(-c2cccc(OCc3ccccc3)c2)ns1	> 100 µM	> 100 µM	51.7 µM	246 µM	4.76
O=C(O)c1cc(-c2cccc(OCc3ccccc3)c2)on1	> 100 µM	68 µM	91 µM	206 µM	2.27
O=C(O)c1csnc1-c1cccc(OCc2ccccc2)c1	> 100 µM	> 100 µM	58 µM	> 642 µM	> 11
O=C(NO)c1cc(-c2cccc(OCc3ccccc3)c2)on1	> 100 µM	27 µM	62.8 µM	136 µM	2.17

Second part, led by results:

IC50 [1]	IC50 [4]	SMILES	EC50 [2]	CC50 [3]	selectivity ratio [5]
> 100 µM	97 µM	O=C(O)c1cc(-c2ccc([N+](=O)[O-])cc2)on1	199 µM	> 854 µM	> 4.3
> 100 µM	100 µM	O=C(O)c1cc(-c2cccc(OCc3ccccc3)c2)[nH]n1	277 µM	640 µM	2.31
> 100 µM	> 100 µM	O=C(O)c1cc(-c2ccc([N+](=O)[O-])cc2)[nH]n1	3.6 µM	> 857 µM	> 238
> 100 µM	> 100 µM	COC(=O)c1cc(-c2ccc([N+](=O)[O-])cc2)[nH]n1	253 µM	> 809 µM	> 3.2
